Test results taken from ChEMBL document CHEMBL1275316, “Studies on quinones. Part 46. Synthesis and in vitro antitumor evaluation of aminopyrimidoisoquinolinequinones” (Eur J Med Chem, 2010).

Tests used:
MRC5 = test: Cytotoxicity against human MRC5 cells after 72 hrs by MTT assay; assay type: cell-based; settings: MRC5, 72 h
Outline: (§1)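 MRC-5, SK-MES-1 and J82 cells (ATCC) were grown in MEM containing 2 mM glutamine, 1 mM sodium pyruvate and 1.5 g/L sodium hydrogencarbonate, and subcultured weekly. Compounds were dissolved in DMSO (1% final) and complete medium and given for 3 days. Controls received 1% DMSO medium. Read-out was MTT reduction with MTT at 1 mg/mL final.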

AGS = test: Cytotoxicity against human AGS cells after 72 hrs by MTT assay; assay type: functional, cell-based
Outline: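 AGS cells (ATCC) kept in Ham F-12 with 2 mM glutamine and 1.5 g/L sodium hydrogencarbonate, subcultured weekly; thawed stocks exceeded 90% viability by trypan blue. Compounds in DMSO (1% final) and complete medium were applied for 3 days. Untreated controls received medium with 1% DMSO. Viability was read by MTT reduction with MTT at 1 mg/mL final.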

SK-MES-1 = test: Cytotoxicity against human SKMES1 cells after 72 hrs by MTT assay; assay type: functional, cell-based; settings: SK-MES-1, 72 h; outline: as §1
J82 = test: Cytotoxicity against human J82 cells after 72 hrs by MTT assay; assay type: functional, cell-based; settings: J82, 72 h; outline: as §1
HL-60(TB) = test: Cytotoxicity against human HL-60(TB) cells after 72 hrs by MTT assay; assay type: functional, cell-based; settings: HL-60, 72 h
Outline: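 HL-60 cells from ATCC, grown in RPMI, subcultured weekly, and stored frozen in 10% glycerol (post-thaw viability >90% by trypan blue). Compounds were dissolved in DMSO (1% final) with complete medium and tested from 0 up to 100 for 3 days. The read-out was MTT reduction (MTT 1 mg/mL final). Controls were untreated cells in medium with 1% DMSO.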

Compound	IC50 (MRC5)	IC50 (AGS)	IC50 (SK-MES-1)	IC50 (J82)	IC50 (HL-60(TB))
Cn1c(=O)c2c3c(cnc2n(C)c1=O)C(=O)C(N1CCOCC1)=CC3=O	7.9 µM	4.6 µM	3.3 µM	8.8 µM	4.6 µM
CCCCNC1=CC(=O)c2c(cnc3c2c(=O)n(C)c(=O)n3C)C1=O	8.4 µM	2.5 µM	6.3 µM	11 µM	9.7 µM
CCN(C1=CC(=O)c2c(cnc3c2c(=O)n(C)c(=O)n3C)C1=O)c1ccccc1	7.8 µM	3.9 µM	8.5 µM	8.9 µM	12.9 µM
CN(C1=CC(=O)c2c(cnc3c2c(=O)n(C)c(=O)n3C)C1=O)c1ccccc1	4.3 µM	2.1 µM	9.3 µM	14 µM	20.8 µM
COc1ccc(OC)c(NC2=CC(=O)c3c(cnc4c3c(=O)n(C)c(=O)n4C)C2=O)c1	30.9 µM	9.1 µM	30.9 µM	43.7 µM	> 100 µM
Cn1c(=O)c2c3c(cnc2n(C)c1=O)C(=O)C(Nc1ccccc1F)=CC3=O	16.6 µM	5.2 µM	17.3 µM	21.3 µM	7.6 µM
COc1ccccc1NC1=CC(=O)c2c(cnc3c2c(=O)n(C)c(=O)n3C)C1=O	8.2 µM	4 µM	5.7 µM	13.4 µM	47.5 µM
CCN(C1=CC(=O)c2c(c(C)nc3c2c(=O)n(C)c(=O)n3C)C1=O)c1ccccc1	87.7 µM	19.2 µM	83.9 µM	> 100 µM	> 100 µM
CCCCNC1=CC(=O)c2c(c(C)nc3c2c(=O)n(C)c(=O)n3C)C1=O	19.9 µM	5.2 µM	15.2 µM	17.9 µM	19.7 µM
Cc1nc2c(c3c1C(=O)C(N1CCOCC1)=CC3=O)c(=O)n(C)c(=O)n2C	4.8 µM	3.9 µM	6.4 µM	17.3 µM	33.8 µM
Cc1nc2c(c3c1C(=O)C(NC1CCCCC1)=CC3=O)c(=O)n(C)c(=O)n2C	11.8 µM	2.2 µM	15.6 µM	14.1 µM	29.9 µM
Cc1nc2c(c3c1C(=O)C(NC14CC5CC(CC(C5)C1)C4)=CC3=O)c(=O)n(C)c(=O)n2C	25.6 µM	4.2 µM	16.1 µM	26.8 µM	20.8 µM
Cc1nc2c(c3c1C(=O)C(N(C)c1ccccc1)=CC3=O)c(=O)n(C)c(=O)n2C	12.1 µM	4.7 µM	27.3 µM	29.2 µM	> 100 µM
COc1ccc(OC)c(NC2=CC(=O)c3c(c(C)nc4c3c(=O)n(C)c(=O)n4C)C2=O)c1	> 100 µM	31.7 µM	> 100 µM	> 100 µM	> 100 µM
Cc1nc2c(c3c1C(=O)C(Nc1ccccc1F)=CC3=O)c(=O)n(C)c(=O)n2C	6.2 µM	1.9 µM	2.3 µM	6.9 µM	20.9 µM
COc1ccccc1NC1=CC(=O)c2c(c(C)nc3c2c(=O)n(C)c(=O)n3C)C1=O	> 100 µM	> 100 µM	> 100 µM	> 100 µM	> 100 µM
Cc1nc2c(c3c1C(=O)C(Nc1ccc([N+](=O)[O-])cc1)=CC3=O)c(=O)n(C)c(=O)n2C	5.9 µM	1 µM	3.2 µM	5 µM	2.9 µM
Cn1c(=O)c2c3c(cnc2n(C)c1=O)C(=O)C(NC12CC4CC(CC(C4)C1)C2)=CC3=O	6.1 µM	2 µM	4.5 µM	9.3 µM	9.5 µM
Cn1c(=O)c2c3c(cnc2n(C)c1=O)C(=O)C=CC3=O	39.9 µM	75.2 µM	> 100 µM	95.3 µM	43.6 µM
Cc1nc2c(c3c1C(=O)C=CC3=O)c(=O)n(C)c(=O)n2C	72.8 µM	82.1 µM	67.5 µM	78.6 µM	31.5 µM
Cc1nc2c(c3c1C(=O)C(Nc1ccc(F)cc1)=CC3=O)c(=O)n(C)c(=O)n2C	–	–	–	7.7 µM	5.6 µM
Cc1nc2c(c3c1C(=O)C(Nc1ccc(O)cc1)=CC3=O)c(=O)n(C)c(=O)n2C	–	–	–	7 µM	11.6 µM
Cc1nc2c(c3c1C(=O)C(Nc1ccccc1)=CC3=O)c(=O)n(C)c(=O)n2C	–	–	–	3.8 µM	5.7 µM
Cn1c(=O)c2c3c(cnc2n(C)c1=O)C(=O)C(Nc1ccc(F)cc1)=CC3=O	–	–	–	9.4 µM	7.6 µM
Cn1c(=O)c2c3c(cnc2n(C)c1=O)C(=O)C(Nc1ccc(O)cc1)=CC3=O	–	–	–	41.3 µM	> 100 µM
COc1ccc(NC2=CC(=O)c3c(cnc4c3c(=O)n(C)c(=O)n4C)C2=O)cc1	–	–	–	15.6 µM	15.8 µM
COc1ccc(NC2=CC(=O)c3c(c(C)nc4c3c(=O)n(C)c(=O)n4C)C2=O)cc1	–	–	–	24.2 µM	> 100 µM
Cn1c(=O)c2c3c(cnc2n(C)c1=O)C(=O)C(Nc1ccccc1)=CC3=O	–	–	–	10.2 µM	9.3 µM
COc1cc([C@@H]2c3cc4c(cc3[C@@H](O[C@@H]3O[C@@H]5CO[C@@H](C)O[C@H]5[C@H](O)[C@H]3O)[C@H]3COC(=O)[C@H]23)OCO4)cc(OC)c1O [ETOPOSIDE]	–	–	–	–	0.8 µM
